rCAG RNA binder – r(CAG) repeat RNA binding; TO-PRO-1 dye displacement fluorescence; inhibition, % at 3 µM; hit rate 1.3% among 370,000; AID 651821;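 active = inhibition above the plate cutoff, the mean of all test compounds on that plate plus 3 SD, cut at about 35% in these data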;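 also: 0% = DMSO alone and 100% = 100 µM mitoxantrone as full dye displacement; higher means more dye released from RNA so lower well fluorescence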
ASAP1 inh – ASAP1 ArfGAP inhibition | ASAP1-stimulated ARF1 GTP hydrolysis, GDP FP detection | hit rate 0.19% among 360,000 | inhibition, % at 16.5 µM | Q9ULH1; in the data active = inhibition above about 25%;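 also: 0% = vehicle with enzyme and substrate and 100% = no enzyme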
Target sequence (Q9ULH1 325-724 limits assumed): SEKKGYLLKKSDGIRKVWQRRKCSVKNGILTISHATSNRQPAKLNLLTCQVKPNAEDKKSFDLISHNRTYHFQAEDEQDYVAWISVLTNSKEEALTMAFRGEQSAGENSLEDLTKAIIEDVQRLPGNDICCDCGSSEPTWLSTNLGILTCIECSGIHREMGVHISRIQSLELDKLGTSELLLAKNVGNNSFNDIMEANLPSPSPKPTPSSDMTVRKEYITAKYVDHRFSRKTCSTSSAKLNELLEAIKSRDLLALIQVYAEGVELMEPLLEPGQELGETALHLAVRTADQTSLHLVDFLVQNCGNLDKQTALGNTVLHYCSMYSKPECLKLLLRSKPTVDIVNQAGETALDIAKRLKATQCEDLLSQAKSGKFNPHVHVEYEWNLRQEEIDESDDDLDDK
NadD inh – inhibitors of Staphylococcus aureus NadD; hit rate 0.78% among 360,000; inhibition, % at 20 µM; purified NadD enzyme, colorimetric absorbance read-out; in the data active = inhibition above about 26%
ARFGAP1 inhibitor – inhibits rat ARF GTPase activating protein 1. hit rate 0.26% among 360,000. Q62848. inhibition, % at 16.5 µM. Arfgap1-stimulated ARF1 GTP hydrolysis, GDP FP detection;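 active = inhibition above a per-plate limit, mean inhibition of low control wells plus 3 SD, cut at about 25% in these data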;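 also: 0% = DMSO wells with enzyme and 100% = wells lacking Arfgap1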
Target sequence (Q62848 1-136 limits assumed): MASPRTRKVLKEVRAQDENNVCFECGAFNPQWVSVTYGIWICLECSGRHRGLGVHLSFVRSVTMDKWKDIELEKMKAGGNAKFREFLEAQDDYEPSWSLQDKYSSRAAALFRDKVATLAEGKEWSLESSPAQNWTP
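Material: truncated rat Arfgap1 GAP domain; Incubation: compound-enzyme preincubation 20 min, reaction 120 min, detection 60 min, 25 °C; Read-out: percent inhibition of Arfgap1-stimulated GTP hydrolysis; Technique: FP, GDP Alexa 633 tracer displaced from anti-GDP antibody, 620/688 nm; Controls: No-Arfgap1 wells (100%) versus DMSO full-reaction wells (0%); Replication: single well per compound.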
rCAG bind conf – r(CAG) RNA repeat binding, confirmation | inhibition, % at 3 µM | TO-PRO-1 dye displacement fluorescence | shares compounds with rCAG RNA binder | hit rate 70% among 4,300;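 active = inhibition above a per-plate cutoff, the mean inhibition of sample wells plus 3 SD, cut at about 35% in these data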;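 also: loss of TO-PRO-1 fluorescence as compound displaces dye from 1x1 AA loop RNA; 0% = DMSO only wells and 100% = 100 µM mitoxantrone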
dCAG dye counter – counter-screen for rCAG RNA binders: DNA CAG dye complex inhibitors; inhibition, % at 3 µM; shares compounds with rCAG RNA binder; d(CAG) DNA oligo TO-PRO-1 dye displacement, fluorescence; hit rate 94% among 4,300; AID 652068;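 active = inhibition above its plate's cutoff, the mean test-well inhibition plus 3 SD, cut at about 4.8% in these data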;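 also: 0% = DNA dye mix with DMSO and 100% = 100 µM mitoxantrone; hits displace the dye from DNA and so lower well fluorescence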
DNA CAG DR – DNA CAG dye complex inhibition, dose response counter-screen; shares compounds with rCAG RNA binder; DNA CAG/GTC duplex TO-PRO-1 dye displacement fluorescence; IC50, µM; hit rate 20% among 250; AID 686960; in the data active = IC50 below about 10 µM
* hit, by the source's call; / = no result given. A selection: hits, their analogues and other compounds. The true share with any hit is near 2.2%.

SMILES	rCAG RNA binder	ASAP1 inh	NadD inh	ARFGAP1 inhibitor	rCAG bind conf	dCAG dye counter	others
Cc1cccc(NC(=O)CN2C(=O)N/C(=C\c3ccc(-c4cccc(C(=O)O)c4)o3)C2=O)c1	68.6*	16.0	13.0	-8.8	73.3*	37.0*
Cc1ccc(C(=O)Nc2ccccc2C(=O)NC(Cc2ccccc2)C(=O)O)cc1 (stereo not drawn)	42.8*	11.8	-7.7	11.2	38.3*	8.7*
COC(=O)C[C@H]1CC[C@H]2[C@H](COc3ccc(NC(=O)C4CCOCC4)cc3C(=O)N2C)O1	3.1	/	/	/	/	/
O=C(O)c1ccccc1-c1nc(-c2ccccc2)c(-c2ccccc2)[nH]1	1.9	7.7	2.4	4.2	/	/
O=C(Nc1ccc(C(F)(F)F)cc1)OC1CCC12CCCCC2 (stereo not drawn)	1.6	/	/	/	/	/
COc1cc(C(=O)Nc2scc(-c3ccc(Br)cc3)c2C(=O)O)cc(OC)c1OC	39.4*	-25.0	7.2	1.1	85.5*	53.3*
O=C1/C(=C\c2ccco2)NC(=S)N1c1ccccc1	39.9*	-6.3	10.3	-12.2	37.7*	16.9*
CCOc1ccccc1CN1[C@@H](c2ccc(OC)cc2)CC(C(=O)OC)(C(=O)OC)[C@H]1c1ccccc1	6.5	2.7	/	8.6	/	/
COC(=O)c1cc(NS(=O)(=O)c2ccc(N3CCOCC3)c([N+](=O)[O-])c2)cc(C(=O)OC)c1	51.1*	14.8	-4.6	6.5	40.4*	10.7*
COC(=O)C1CN(Cc2cn(Cc3ccc(OC)cc3)nn2)CCS(=O)(=O)N1Cc1ccc(Cl)cc1 (stereo not drawn)	1.9	/	/	/	/	/
Cc1cc(C)cc(NS(=O)(=O)c2ccc(NC(=O)C3CCCCC3C(=O)O)cc2)c1 (stereo not drawn)	35.7*	10.2	1.5	1.9	25.5	4.8*
CC(C)=CCC[C@H](C)C[C@@H]1Cc2[nH][nH]c(=O)c2[C@H](c2ccc(F)cc2)O1	6.1	12.2	21.3	-9.1	/	/
COCCCN1C(=O)[C@H](CC(=O)NCCC(C)C)[C@]2(C(=O)OC)CCCCC=C12	0.1	/	/	/	/	/
COc1ccc(N(CC(=O)Nc2cc(Cl)ccc2OC)S(=O)(=O)c2c(C)[nH]c(=O)[nH]c2=O)cc1	49.0*	6.4	5.0	4.8	39.4*	13.3*
COC(=O)[C@H](N[C@H](/C=C/c1ccccc1)[C@@H](O)Cc1ccccc1)c1ccccc1	1.1	-1.7	/	4.0	/	/
CCOC(=O)COc1ccc(Br)cc1/C=C\c1[nH]c(=O)[nH]c(=O)c1[N+](=O)[O-]	83.7*	4.8	1.8	4.2	43.5*	10.5*
CCc1nc2c(OCCC3CCCCC3)cccn2c1N(C)C(=O)c1ccc(C)cc1	4.4	-10.1	15.1	3.5	/	/
COc1cccc(-n2c(C)cc(/C=C3/C(=N)N4C(=NC3=O)SN=C4S(C)(=O)=O)c2C)c1	65.4*	11.4	20.1	-8.8	78.9*	49.5*
O=C(Nc1ccccc1N1CCOCC1)c1ccccc1NS(=O)(=O)c1ccc(F)c(F)c1	37.7*	5.3	-0.3	-6.8	29.7	7.2*
CCOc1cccc(/C=N/NC(=S)Nc2ccccc2[N+](=O)[O-])c1O	35.1*	1.6	18.3	-0.3	35.3*	14.8*
O=C(NCc1ccccc1)OCCN1C(=O)CCC12CCC(c1ccc(Cl)cc1)CC2 (stereo not drawn)	-0.7	/	/	/	/	/
O=C(CCN1C(=O)S/C(=C\c2ccccc2)C1=O)Nc1ccc(S(=O)(=O)Nc2nccs2)cc1	76.8*	-28.2	28.8	-1.1	73.8*	39.3*
COc1ccc(S(=O)(=O)N2CCCCCC2)c2ccccc12	0.6	/	/	/	/	/
CS(=O)(=O)C1=NSC2=NC(=O)/C(=C\c3ccc(OC(=O)c4ccco4)c(Br)c3)C(=N)N21	40.3*	-7.7	5.5	-1.2	83.1*	52.5*
Cc1cc(-c2n[nH]c(=S)n2N=Cc2cccc(OCc3ccccc3)c2)n[nH]1	30.4	/	/	/	/	/
SMILES	rCAG RNA binder	ASAP1 inh	NadD inh	ARFGAP1 inhibitor	rCAG bind conf	dCAG dye counter	others
Cc1cc(NC(=O)NC(=O)c2ccccc2NC(=O)CN)ccc1Oc1ncc(Br)cn1	5.7	-0.6	-1.6	5.8	/	/
Cc1ccnc2c(N3C(=O)C4C5c6ccccc6C(c6ccccc65)C4C3=O)cccc12 (stereo not drawn)	46.9*	16.7	2.9	-0.1	2.9	4.4*
O=C(CCN1C(=O)/C(=C/c2ccco2)SC1=S)Nc1ccc(O)cc1C(=O)O	92.9*	-3.5	0.2	-16.1	69.7*	26.7*	DNA CAG DR=7.29*
O=C(O)c1ccc(N2N=C(c3ccccc3)CC2c2ccccc2)cc1 (stereo not drawn)	43.8*	-1.6	-3.5	-12.2	46.9*	12.4*
COc1ccc(C2CC(=O)C(c3ccc(Cl)cc3)=CN2Cc2ccccc2)cc1 (stereo not drawn)	5.1	-3.6	/	9.2	/	/
COC(=O)c1cc(NS(=O)(=O)c2ccc(N3CCCCCC3)c([N+](=O)[O-])c2)cc(C(=O)OC)c1	38.8*	10.6	-0.8	1.9	60.1*	19.7*
CC1(C(=O)NS(=O)(=O)c2ccc(Cl)s2)CCN1C(=O)c1ccccc1CCc1ccccc1 (stereo not drawn)	71.2*	-10.7	-0.1	16.3	72.2*	31.1*	DNA CAG DR=3.04*
CCOC(=O)c1ccc(NC(=S)NNC(=O)c2cc(-c3cccnc3)nc3ccccc23)cc1	78.3*	7.7	22.0	10.1	79.7*	36.9*
O=C(O)c1ccccc1C(=O)Nc1cccc([N+](=O)[O-])c1	1.5	-3.8	0.6	0.1	/	/
Cc1ccc(-c2c(NC(=O)c3cccc(C)c3)nc3ncccn23)cc1	5.1	/	/	/	/	/
CCCCOc1ccc(C(=O)N/C(=C/C=C/c2ccccc2)C(=O)NC)cc1	2.5	-8.6	-1.8	-3.9	/	/
CCc1ccc(-n2cccc2/C=C2/C(=N)N3C(=NC2=O)SN=C3S(C)(=O)=O)cc1	93.6*	5.4	27.6	-13.4	90.7*	72.4*
Cc1[nH]n(-c2ccccc2)c(=O)c1N=Nc1c(O)cc(S(=O)(=O)N(C)C)c2ccccc12	41.7*	13.1	55.9*	4.8	89.0*	66.9*
O=C(NS(=O)(=O)c1cccc(F)c1)[C@H]1O[C@@H](n2ccc(=O)[nH]c2=O)[C@H](O)[C@@H]1O	3.0	-2.8	/	-0.8	/	/
CCCCNS(=O)(=O)/C=C/c1cc2c(cc1CNC(=O)OC(C)(C)C)OCO2	1.3	/	/	/	/	/
O=C(O)C1=CC[C@@H](c2ccc(Cl)cc2)N(S(=O)(=O)c2ccc(Cl)cc2)[C@H]1c1ccc(F)cc1	70.1*	-9.0	-5.8	-19.8	67.7*	30.0*
CCCN=C1N/C(=C\c2ccco2)C(=O)N1c1ccccc1	13.5	5.9	3.0	2.2	/	/
COc1ccc([C@@H]2CC=C(C(=O)O)[C@H](c3ccc(Cl)cc3)N2S(=O)(=O)c2ccc(Cl)cc2)cc1	59.1*	6.9	3.0	-4.8	74.2*	37.5*
CC(N=C1NS(=O)(=O)c2ccccc21)C(=O)NCCCc1ccccc1 (stereo not drawn)	-0.4	13.2	-2.3	8.4	/	/
CCc1nnc(NS(=O)(=O)c2ccc(NC(=O)c3ccc(Br)cc3)cc2)s1	60.1*	-6.2	-2.6	7.1	52.9*	13.0*
CCOC(=O)N[C@H](C(=O)N1CCC[C@H]1C(=O)NC1CCCC1)c1ccccc1	2.0	-5.4	/	6.6	/	/
C[C@H](CO)N1C[C@H](C)[C@@H](CN(C)Cc2ccccc2)Oc2c(NS(=O)(=O)c3ccc(F)cc3)cccc2C1=O	-6.4	-3.5	-5.5	-11.4	/	/

Bioassay records: PubChem BioAssay, several laboratories
